GRIN3A LBD mod: binders of NR3A ligand-binding domain, primary screen, biophysical, differential scanning fluorimetry, uHTS | Tm shift relative to glycine control, % at 25 µM | NR3A LBD differential scanning fluorimetry, Tm shift; 0% = protein alone, 100% = glycine-bound protein | 2.5% of 340,000 active;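 active = melting temperature shift of at least 10% of the positive control shift, at one fixed dose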
GASC-1 inh: inhibitors of GASC-1 histone demethylase, primary screen, biochemical, fluorescence, DELFIA europium; Lysine-specific demethylase 4C (Homo sapiens), Q9H3R0; GST-JMJD2C(1-420) H3K9me3 demethylation; inhibition, % at 2.35 µM; 0.069% of 330,000 active;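 active = more than half of a compound's replicate wells show inhibition beyond 50%, single wells judged on their own value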;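 also: signal counts dimethyl H3K9 product captured on neutravidin plate; 0% = median of DMSO wells and 100% = 0.3 times that DMSO median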
T cell HTS: modulators of CD8 T cell-vesicle binding, primary screen, mouse 2C CD8+ T cells, flow cytometry; 2C CD8+ T cell-vesicle binding; hits give low values; response (vesicle binding), % at 7 µM; 0.068% of 330,000 active; AID 2052, 2009;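 active = response, share of CD8 T cells binding vesicles, and their 90th percentile fluorescence all below set limits, cut at about 80% in these data, passing the limit was not always enough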;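 also: values below 100% mean blocked vesicle binding to the CD8+ T cells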
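Read-out – percent CD8+ FL2 mean versus row control · System – murine 2C transgenic CD8+ T lymphocytes · Times – 1.5 h cell–vesicle binding at 37 °C, then 20 min icy labelling · Control set – naked vesicles low, QL9 vesicles with vehicle high · Detection – cytometric PE anti-B7-1 and Alexa647 anti-CD8 signals after 1% paraformaldehyde fixation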
Rtt109 HAT inh: inhibitors of C. albicans Rtt109/Vps75 HAT, primary screen, biochemical, ThioGlo CoA-SH fluorescence, plate reader; purified Rtt109/Vps75, 4 h; inhibition, % at 34.9 µM; Histone acetyltransferase RTT109 (Candida albicans (strain SC5314 / ATCC MYA-2876)), …; 0.16% of 330,000 active;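 active = inhibition of at least 50% in every replicate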
Target sequence (Q5AAJ8 whole entry, looked up): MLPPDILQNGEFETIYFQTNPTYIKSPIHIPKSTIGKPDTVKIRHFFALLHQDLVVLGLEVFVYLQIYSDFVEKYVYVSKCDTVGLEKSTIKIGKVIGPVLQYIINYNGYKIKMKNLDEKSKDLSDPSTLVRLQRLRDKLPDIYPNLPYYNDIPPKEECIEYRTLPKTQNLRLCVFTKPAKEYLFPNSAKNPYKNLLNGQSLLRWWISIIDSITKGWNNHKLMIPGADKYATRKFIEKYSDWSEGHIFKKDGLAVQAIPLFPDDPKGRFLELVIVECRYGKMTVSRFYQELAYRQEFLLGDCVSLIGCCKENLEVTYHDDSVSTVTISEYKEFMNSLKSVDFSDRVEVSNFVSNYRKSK
Numbers without * were called inactive; i = inactive; ? = inconclusive; / = no result given. Most compounds without a hit are left out; they make up all but 2.8% or so of the library.

SMILES	GRIN3A LBD mod	GASC-1 inh	T cell HTS	Rtt109 HAT inh
CN1CCN(CCC(=O)Nc2ccc(F)c(F)c2)CC1	0	-47	275	4
O=C(CSc1ncnc2nc[nH]c12)N1CCOCC1	11*	-4	292	/
COc1ccc(NS(=O)(=O)c2cccc(C(=O)NCC3(N(C)C)CCCCC3)c2)cc1	1	-2	474	/
O=C(NCCCCc1ccccc1)c1cccc(NC(=O)c2ccccc2)c1	-6	/	/	-4
COc1ccc(-c2n[nH]c(C)c2-c2cnn(-c3ccccc3)c2)c(O)c1	-3	i	197	2
Nc1nc(N)c2[nH]c(=S)[nH]c2n1	-9	/	/	-3
Cn1cnc2c1c(=O)[nH]c(=O)n2Cc1ccccc1	10*	-10	176	0
O=C(O)c1ccc(NC(=O)c2ccc3c(c2)C(=O)N(CC2CCCO2)C3=O)cc1 (stereo unspecified)	-2	0	398	-6
CCCOc1ccc(CNC(=S)N/N=C/c2ccc([N+](=O)[O-])cc2)cc1	11*	-3	455	-3
CC(=O)NC1C(=O)N(CCN2CCOCC2)c2ccc(Br)cc21 (stereo unspecified)	18*	8	76	10
O=C(O)c1cccc(-n2sc3ccccc3c2=O)c1	23*	1	731	178*
COc1ccccc1NC(=O)Nc1nc(CC(=O)Nc2ccc(F)c(F)c2)cs1	34*	-13	115	6
O=C(Nc1cccc(Cl)c1)c1nc[nH]c1C(=O)NCCCCNC(=O)c1[nH]cnc1C(=O)Nc1cccc(Cl)c1	-1	/	246	-4
CCN1CCN(S(=O)(=O)c2ccc(Cl)c(C(=O)Nc3nnc(C)s3)c2)CC1	/	-22	459	19
O=C(Cc1cccs1)Nc1nc2c(ccc3ccccc32)s1	11*	-16	306	3
COCCCN(C(=O)CSc1nc2ccccc2c(=O)n1C)c1c(N)n(Cc2ccccc2)c(=O)[nH]c1=O	-2	/	/	8
CC(C)(C)OC(=O)NCCCCCNC(=O)c1[nH]cnc1C(=O)Nc1ccon1	-2	4	0	-4
Cc1ccc(C(=O)NCCc2c[nH]c3ccccc23)s1	27*	-1	246	1
CC(C)=CCC[C@](C)(O)C1CC[C@]2(C)C1C(O)CC1[C@@]3(C)CCC(O)C(C)(C)C3C(O[C@@H]3OC(CO)C(O)C(O)C3O[C@@H]3OC(C)C(O)C(O)C3O)C[C@]12C (stereo partly specified)	10*	-9	250	24
O=C(NCc1ccco1)/C(=C/c1ccccc1F)NC(=O)c1ccccc1	14*	3	i	13
CCc1cccc(CC)c1NC(=O)C1SC(=Nc2ccccc2C)C(c2nc3ccccc3s2)=C1N (stereo unspecified)	19*	-1	246	0
CCOc1ccc(Oc2cc(NC(=O)c3ccco3)cc([N+](=O)[O-])c2)cc1	9	-4	345	-3
Cc1ccc(Nc2nnc(SCC(=O)Nc3ncc(S(=O)(=O)c4ccc([N+](=O)[O-])cc4)s3)s2)cc1	16*	-17	308	-1
COc1ccc(C(=O)Nc2nc(-c3cccs3)cs2)cc1	16*	-4	325	-6
COc1ccc(-c2ccccc2[C@H]2[C@@H]3C=CC[C@@H](C)[C@@H]3C(=O)N2Cc2ccccc2)cc1	2	/	/	-9
SMILES	GRIN3A LBD mod	GASC-1 inh	T cell HTS	Rtt109 HAT inh
COc1cc(OC)cc(C(=O)Nc2nc3ccc(S(C)(=O)=O)cc3s2)c1	-27	-4	205	-6
CN1CCN(C(=S)c2ccc(Cl)cc2)CC1	10*	5	275	-7
O=C(Nc1ccc(Cl)cc1)N(C1=NCCC1)c1ccc(OC(F)F)cc1	23*	2	254	-1
COc1ccc(CCC(=O)Nc2ccc(-c3noc(-c4ccc(OC)c(OC)c4)n3)cc2)cc1	1	-5	186	2
CN(C)CC(=O)Nc1cc(C(F)(F)F)ccc1Cl	0	-2	546	3
Cc1cc(S(=O)(=O)N2CCN(Cc3ccccc3)CC2)c(C)s1	-1	6	74*	0
CCCCN1C(=O)NC(NC(=O)c2ccco2)(C(F)(F)F)C1=O (stereo unspecified)	-1	-1	848	11
CC(=O)c1sc2nc(-c3ccc(C)cc3)c3c(c2c1N)CCCC3	10*	3	250	-8
CCN1C[C@@H]2[C@@H]3C(=O)N(Cc4ccccc4)C(=O)[C@@H]3[C@](Cc3ccccc3)(C1=O)N2C(=O)c1ccc(Cl)cc1	1	/	/	-4
O=C(Nc1ccc(NC(=O)c2cccs2)cc1)c1ccc2c(c1)OCCO2	29*	-7	365	-5
CCOc1ccc(C(=O)OCC(=O)N(Cc2ccccc2)Cc2ccccc2)cc1OC	0	2	230	-8
Cc1ccc(S(=O)(=O)Nc2c(O)ccc3ccccc23)cc1	-6	-3	33*	/
O=C(Nc1ccc(S(=O)(=O)Nc2nccs2)cc1)c1cc(-c2ccccc2)nc2ccccc12	11*	2	214	7
COc1cc(NS(=O)(=O)c2ccc(Nc3nc(-c4cccc([N+](=O)[O-])c4)cs3)cc2)nc(OC)n1	29*	-4	253	?
CCOC(=O)c1cc2cc(OC)ccc2[nH]1	11*	6	218	-12
O=C(c1ccc(NS(=O)(=O)c2cccs2)cc1)N1CCOCC1	11*	-17	i	-10
Cc1[nH]c2ccccc2c1/C=N/NC(=O)c1cc(-c2ccncc2)nc2ccccc12	7	-6	578	-8
O=C(CN1CCCCC1)n1c2ccccc2c2ccccc21	-1	-20	306	56*
CCC(C(=O)OCC(=O)NC1CCS(=O)(=O)C1)c1ccccc1 (stereo unspecified)	-1	-5	216	-9
O=C(CCl)Nc1ncc(S(=O)(=O)c2ccc([N+](=O)[O-])cc2)s1	-3	-3	376	1
O=C(O)c1ccccc1N=Nc1c(O)[nH]c2ccc([N+](=O)[O-])cc12	27*	-4	949	2
COc1ccc(S(=O)(=O)N(C)C[C@H]2Oc3c(NC(=O)Nc4ccccc4)cccc3C(=O)N([C@H](C)CO)C[C@@H]2C)cc1	-10	/	/	3
COc1ccc(C(C(=O)NC2CCCC2)N(C(=O)CNC(=O)c2ccco2)c2cccnc2)cc1 (stereo unspecified)	1	-14	225	-3
NS(=O)(=O)c1ccc(CNc2nc(-c3cccnc3)nc3ccccc23)cc1	-4	-6	866	-16
C/C(=N\NC(=O)c1ccc(F)cc1)c1ccccn1	12*	14	208	-5
SMILES	GRIN3A LBD mod	GASC-1 inh	T cell HTS	Rtt109 HAT inh
O=C(Nc1nc2ccccc2s1)C1CC(=O)N(c2ccccc2)C1 (stereo unspecified)	-2	4	250	-1
COc1cc(NC(=S)NCCC(c2ccccc2)c2ccccc2)c(OC)cc1Cl	24*	-6	560	16
COc1ccc(C2CC(c3ccccc3)=NN2c2ccc(S(N)(=O)=O)cc2)cc1 (stereo unspecified)	-1	0	408	-10
CNC(=O)C(C)Sc1ccc(S(=O)(=O)N2CCOCC2)cn1 (stereo unspecified)	0	16	458	2
CCCc1ccc2oc(C(=O)N3CCNC(=O)C3CC(=O)OC)c(C)c2c1 (stereo unspecified)	2	0	609	3
COCCn1cnc2c1c(=O)n(CC(=O)Nc1cc(C)on1)c(=O)n2Cc1ccccc1	11*	8	49	-3
CC1(C)N=C(N)N=C(N)N1c1cccc(C#N)c1	1	/	/	-3
O=C(CN1CCCCC1)NC(=O)NC1CCCCC1	-2	4	85	27
Cc1nnc(NC(=O)C23CC4CC(CC(C4)C2)C3)s1	-1	2	252	2

High-throughput results from PubChem BioAssay.
